We go through 43 molecules from ChEMBL document CHEMBL1133733, “Anilides of (R)-trifluoro-2-hydroxy-2-methylpropionic acid as inhibitors of pyruvate dehydrogenase kinase” (J Med Chem, 2000).

Active and inactive are the calls of the source. The calls are words filed in the database; no cut-off is given here.

The target in data set [1] is T1, Pyruvate dehydrogenase kinase (Rattus norvegicus) (UniProt Q63065+A6IPZ9+Q64536+O54937). The experiment in a line: In vivo percent of control lactate in 24 hr fasted rats at 300 umol/kg oral dose after 2.5 hours. The format is functional, organism-based. In outline: (§1)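 Normal Sprague–Dawley rats, n = 6/group, fasted 24 h, then dosed orally (μmol/kg); blood lactate sampled at 2, 2.5 or 5 h postdose and expressed as percent of control; significance p < 0.05.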

Data set [2] deals with T1, Pyruvate dehydrogenase kinase (Rattus norvegicus). The experiment in a line: In vivo percent of control lactate in 24 hr fasted rats at 100 umol/kg oral dose after 5 hours. The format is functional, organism-based. In short, it runs like this:
as §1

Data set [3] has the same target. Kind of data set: In vivo percent of control lactate in 24 hr fasted rats at 100 umol/kg oral dose after 2.5 hours. The format is functional, organism-based. In outline:
as §1

Data set [4] has the same target. The experiment in a line: In vivo percent of control lactate in 24 hr fasted rats at 300 umol/kg oral dose after 5 hours. The format is functional, organism-based. In outline: as §1
Data set [5] deals with Pyruvate dehydrogenase kinase (Homo sapiens) (UniProt Q15119+Q15120+Q16654+Q15118). The experiment in a line: In vitro inhibition of pyruvate dehydrogenase kinase (PDHK) in primary enzymatic assay; Inactive. The format is protein assay. As to conditions: Sus scrofa. In outline:
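Primary high-throughput enzymatic assay of PDH kinase inhibition using commercial porcine PDH complex; IC50 reported as μM ± standard error.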

The target of data set [6] is T1, Pyruvate dehydrogenase kinase (Rattus norvegicus). Kind of data set: In vivo percent of control lactate in 24 hr fasted rats at 250 umol/kg oral dose. The format is functional, organism-based. In outline:
as §1

Data set [7] is filed under the species Homo sapiens. Kind of data set: Effective concentration in human fibroblasts for increased oxidation of lactate. The format is functional, organism-based. In short, it runs like this:
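Human fibroblasts incubated with [14C]lactate; PDH complex activation read as conversion of [14C]lactate to 14CO2 (modified Ofenstein assay); EC50 (μM ± standard error).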

Data set [8] deals with T1, Pyruvate dehydrogenase kinase (Rattus norvegicus). Kind of data set: In vivo percent of control lactate in 24 hr fasted rats at 100 umol/kg oral dose. The format is functional, organism-based. In short, it runs like this: as §1
Data set [9] has the same target. Kind of data set: In vivo percent of control lactate in 24 hr fasted rats at 30 uM/kg oral dose. As to conditions: 30 umol/kg. The format is functional, organism-based. In short, it runs like this:
as §1

A short description of data set [10]: Tmax after oral dosing of 100 uM/Kg. The format is ADME, organism-based. To be noted: in vivo. In outline:
(§2)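 Plasma levels of parent drug profiled in rats after a single oral dose; t1/2, AUC (0–8 h), Tmax and Cmax derived from the plasma concentration–time profile.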

The nature of data set [11]: Area Under Curve after oral dosing of 100 uM/Kg. The format is ADME. In short, it runs like this:
as §2

The nature of data set [12]: Cmax after oral dosing of 100 umol/Kg. The format is ADME, organism-based. On the set-up: dose 100 umol/Kg, route oral. As to conditions: in vivo. In short, it runs like this: as §2
Data set [13] is described as follows: Half-life after oral administration (100 uM/Kg). The format is ADME, organism-based. To be noted: in vivo. In short, it runs like this: as §2
Data set [14] concerns the target T1, Pyruvate dehydrogenase kinase (Rattus norvegicus). Kind of data set: In vivo percent of control lactate in 24 hr fasted rats at 30 uM/kg oral dose after 2.5 hours. The format is functional, organism-based. In outline: as §1
Data set [15] has the same target. Kind of data set: In vivo percent of control lactate in 24 hr fasted rats at 30 uM/kg oral dose after 5 hours. The format is functional, organism-based. In short, it runs like this:
as §1

Data set [16] has the same target. Kind of data set: In vivo percent of control lactate in 24 hr fasted rats at 10 uM/kg oral dose after 2.5 hours. The format is functional, organism-based. In short, it runs like this:
as §1

As for `CC(C)CNS(=O)(=O)c1ccc(NC(=O)C(C)(C)O)c(Cl)c1`, the Control in data set [1] was 69%; in [2], 95%; in [3], 101%; in data set [4], 76%. As to `CC(O)(C(=O)Nc1cccc(C(F)(F)F)c1)C(F)(F)F` (stereo unspecified), in [5], the NA result was “inactive”. Molecule `C[C@@](O)(C(=O)Nc1ccc(S(C)(=O)=O)cc1Cl)C(F)(F)F` returned a Control in data set [6] of 65%. In [7], `CC(O)(C(=O)Nc1ccccc1Cl)C(F)(F)F` (stereo unspecified) registered an EC50 of 5.4 µM. In turn, `C[C@@](O)(C(=O)Nc1ccc(C(=O)N2CCOCC2)cc1Cl)C(F)(F)F` yielded a Control in data set [8] of 64%.

As for `Cc1cccc(C)c1NC(=O)C(C)(O)C(F)(F)F` (stereo unspecified), the NA entry in data set [5] was “inactive”. `C[C@@](O)(C(=O)Nc1ccc(C(=O)O)cc1Cl)C(F)(F)F` returned an EC50 in data set [7] of 1.4 µM. With `CC(O)(C(=O)Nc1cccc(C(=O)c2ccccc2)c1)C(F)(F)F` (stereo unspecified), in data set [7], the midpoint of the response, the EC50, lay at 10 µM. As to `CCOCCCNS(=O)(=O)c1ccc(NC(=O)[C@@](C)(O)C(F)(F)F)c(Cl)c1`, the Control is 70% in [2] and 72% in [3]. The molecule `C[C@@](O)(C(=O)Nc1ccc(C(=O)NCCCO)cc1Cl)C(F)(F)F` showed a Control in [8] of 88%. Molecule `COC(=O)[C@H](Cc1c[nH]c2ccccc12)N(C)C(=O)c1ccc(NC(=O)[C@@](C)(O)C(F)(F)F)c(Cl)c1` registered a Control in [9] of 102%. `CC(O)(C(=O)Nc1cccc(C(=O)O)c1Cl)C(F)(F)F` (stereo unspecified): in [10], the Tmax amounted to 0.5 h. For the same molecule, the exposure (AUC) in data set [11] is 143 µM·h. Besides, the peak level in [12] (Cmax) was 87.3 µM. For the same molecule, in [13], the half-life was 4.6 h. Molecule `C[C@@](O)(C(=O)Nc1ccc(C(=O)N[C@@H](CCc2ccccc2)C(=O)O)cc1Cl)C(F)(F)F` returned a Control in data set [9] of 97%. Take `CC(O)(C(=O)Nc1cc(C(=O)N2CCCCC2)ccc1Cl)C(F)(F)F` (stereo unspecified): the NA result in data set [5] is “inactive”. In the case of `C[C@@](O)(C(=O)Nc1ccc(S(=O)(=O)N2CCC(N)C2)cc1Cl)C(F)(F)F` (stereo partly specified), the Control in data set [2] was 70%; in data set [3], 82%. On to `C[C@@](O)(C(=O)Nc1ccc(S(=O)(=O)NCCCN2CCCC2=O)cc1Cl)C(F)(F)F`, for which the Control in data set [14] is 87%; in data set [2], 52%; in [3], 51%; in data set [15] it was 66%. Turning to `COC(=O)c1cccc(NC(=O)C(C)(O)C(F)(F)F)c1Cl` (stereo unspecified), in data set [7], the EC50 was 13.8 µM.

In the case of `CCCCCCNC(=O)c1ccc(Cl)c(NC(=O)C(C)(O)C(F)(F)F)c1` (stereo unspecified), in data set [5], the NA result was “inactive”. `COC(=O)c1ccc(Cl)c(NC(=O)C(C)(O)C(F)(F)F)c1` (stereo unspecified): the NA result in data set [5] is “inactive”. On to `CC(O)(C(=O)Nc1ccc(C(=O)N2CCCCC2)cc1Cl)C(F)(F)F` (stereo unspecified), for which it took 0.71 µM to reach a half-maximal effect in [7] (EC50). As to `CN(CCCO)C(=O)c1ccc(NC(=O)[C@@](C)(O)C(F)(F)F)c(Cl)c1`, the Control in data set [9] came out at 114%. In the case of `C[C@@](O)(C(=O)Nc1ccc(S(=O)(=O)NCc2ccccn2)cc1Cl)C(F)(F)F`, the Control was 84% in data set [2] and 64% in data set [3].

With `CC(C)CNS(=O)(=O)c1ccc(NC(=O)[C@@](C)(O)C(F)(F)F)c(Cl)c1`, the Control amounted to 83% in data set [14], 100% in data set [16], 60% in data set [2] and 69% in [3]. Turning to `CC(O)(C(=O)Nc1cc(C(=O)c2ccccc2)ccc1Cl)C(F)(F)F` (stereo unspecified), the NA result in [5] was “inactive”. `CC(O)(C(=O)Nc1cccc(C(=O)c2ccccc2)c1Cl)C(F)(F)F` (stereo unspecified) came in with an EC50 in [7] of 11 µM.

Take `C[C@@](O)(C(=O)Nc1ccc(S(=O)(=O)NCCc2ccc(F)cc2)cc1Cl)C(F)(F)F`: the Control in [2] came out at 69%; in data set [3] it was 124%. Regarding `COc1ccc(NC(=O)C(C)(O)C(F)(F)F)cc1` (stereo unspecified), the EC50 in data set [7] was found to be 43.1 µM.

In data set [8], `C[C@@](O)(C(=O)Nc1ccc(C(=O)N[C@@H](Cc2ccccc2)C(=O)[O-])cc1Cl)C(F)(F)F.[Na+]` registered a Control of 115%. Consider `CCCCCCNC(=O)c1ccc(NC(=O)C(C)(O)C(F)(F)F)c(Cl)c1` (stereo unspecified), for which the EC50 in data set [7] is 5.5 µM. With `C[C@@](O)(C(=O)Nc1ccc(S(=O)(=O)NCCN2CCOCC2)cc1Cl)C(F)(F)F`, the figures for the Control in data set [2] and in data set [3] were 84% and 71%, respectively. `CC(O)(C(=O)Nc1ccc(C#N)cc1Cl)C(F)(F)F` (stereo unspecified) came in with a Control in [6] of 78%.

For the molecule `CC(=O)c1ccccc1NC(=O)C(C)(O)C(F)(F)F` (stereo unspecified), the EC50 in data set [7] is 14 µM. Take `CC(O)(C(=O)Nc1ccccc1-c1ccccc1)C(F)(F)F` (stereo unspecified): the NA entry in [5] is “inactive”.

As for `C[C@@H](C(=O)[O-])N(C)C(=O)c1ccc(NC(=O)[C@@](C)(O)C(F)(F)F)c(Cl)c1.[Na+]`, in [9], the Control was 94%. Same read-out and setting: the result for `C[C@@](O)(C(=O)Nc1ccc(C(=O)N[C@@H](Cc2ccc(-c3ccccc3)cc2)C(=O)O)cc1Cl)C(F)(F)F` reads 101%. `COc1ccc(Cl)c(NC(=O)C(C)(O)C(F)(F)F)c1` (stereo unspecified): the NA result in [5] was “inactive”. In data set [1], `C[C@@](O)(C(=O)Nc1ccc(S(=O)(=O)N2CCNCC2)cc1Cl)C(F)(F)F` returned a Control of 77%. As to `C[C@@](O)(C(=O)Nc1ccc(C(=O)N2CCN(c3ccccn3)CC2)cc1Cl)C(F)(F)F`, in data set [8], the Control was 63%. On to `CC(O)(C(=O)Nc1ccc(C(=O)c2ccccc2)cc1Cl)C(F)(F)F` (stereo unspecified), for which the concentration for a half-maximal effect (EC50) in data set [7] stood at 30 µM. Take `C=CCNS(=O)(=O)c1ccc(NC(=O)[C@@](C)(O)C(F)(F)F)c(Cl)c1`: the values for the Control in [2] and in data set [3] were 62% and 76%, respectively. In [9], `CC(C)[C@@H](C(=O)[O-])N(C)C(=O)c1ccc(NC(=O)[C@@](C)(O)C(F)(F)F)c(Cl)c1.[Na+]` had a Control of 87%. For `CC(O)(C(=O)Nc1cc(C(=O)O)ccc1Cl)C(F)(F)F` (stereo unspecified), the NA result in [5] was “inactive”.

In the case of `C[C@@](O)(C(=O)Nc1ccc(C(=O)NCCCCCC(=O)[O-])cc1Cl)C(F)(F)F.[Na+]`, the Control in data set [8] was 94%.

By EC50 is commonly meant the midpoint of the concentration-response curve. The low end stands for a more potent agent, the high end for a less potent agent. For orientation: Tmax means the time from dosing to the highest level. By AUC is commonly meant the area under the concentration-time curve, a measure of exposure. A high value points to more exposure. What is called Cmax is the maximum level reached in the sampled fluid or tissue. Broadly, the half-life is the time in which the quantity being followed falls by half.
